Screening data as filed in PubChem BioAssay.
Hits are enriched below; roughly 3.6% of the tested compounds scored in any of these assays.
Wnt act = Wnt/beta-catenin pathway activation; Wnt/beta-catenin reporter cell assay, activator, plate reader; activation, % at 9.35 µM; hit rate 1.2% among 300,000; AID 743398; in the data active = activation above about 30%, passing the limit was not always enough; inconclusive = no clear call, values can overlap the other calls;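 also: 0% = neutral control wells and 100% = positive control wells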
SR-BI HDL uptake = mouse SR-BI HDL lipid transfer inhibition. Q61009. ldlA[mSR-BI] CHO cells, DiI-HDL uptake fluorescence, 3 h. inhibition, % at 12.5 µM. hit rate 0.96% among 320,000. AID 488896;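 active = mean replicate inhibition of at least 70% and a set share of replicates each scoring 70 or more; inconclusive = meets just one of the two criteria; inactive = fails both criteria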;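 also: 0% = median of neutral control wells and 100% = median of positive control wells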
Target sequence (Q61009 whole entry, looked up): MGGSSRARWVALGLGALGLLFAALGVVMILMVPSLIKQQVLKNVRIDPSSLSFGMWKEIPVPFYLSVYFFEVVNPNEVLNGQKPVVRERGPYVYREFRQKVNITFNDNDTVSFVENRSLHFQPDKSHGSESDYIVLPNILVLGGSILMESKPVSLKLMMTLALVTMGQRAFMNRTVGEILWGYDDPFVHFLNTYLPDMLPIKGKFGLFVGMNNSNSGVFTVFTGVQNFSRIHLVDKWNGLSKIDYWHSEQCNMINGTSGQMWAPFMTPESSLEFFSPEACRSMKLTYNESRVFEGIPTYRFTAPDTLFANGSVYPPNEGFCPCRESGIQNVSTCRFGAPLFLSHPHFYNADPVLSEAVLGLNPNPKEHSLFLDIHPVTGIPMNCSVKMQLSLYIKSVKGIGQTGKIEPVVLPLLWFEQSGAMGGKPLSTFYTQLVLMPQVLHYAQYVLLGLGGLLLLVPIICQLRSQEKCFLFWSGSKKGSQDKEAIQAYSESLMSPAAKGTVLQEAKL
SR-BI DiI-HDL act = SR-BI HDL lipid transfer activation. activation, % at 12.5 µM. hit rate 0.096% among 320,000. CHO ldlA[mSR-BI] cells, DiI-HDL uptake fluorescence, 3 h; 100 = double the neutral-control signal. AID 504775;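 active = mean replicate activation of at least 60% and every replicate at or above 60%; inconclusive = mean or all-replicate condition met, but not both; inactive = mean below 60% and not all replicates reaching 60%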;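 also: 0% = median plate neutral-control signal and 100% = twice that signal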
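System: LDL receptor-deficient CHO ldlA cells overexpressing murine SR-BI | Timing: 3 h uptake period with compound, 37 °C | Medium: HEPES-buffered (25 mM, pH 7.4) F12 plus 0.5% BSA | Dosing: Single-point compound dose | Signal: Bottom-read fluorescence, 550/595 nm | Read-out: Retained DiI signal reflecting DiI-HDL uptake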
HSF1 activator = increases HSF-1 driven luciferase reporter signal | AID 504408 | NIH3T3-HGL HSF-1 luciferase reporter, MG132, 8 h; 100% = twice DMSO control signal | activation, % at 9 µM | hit rate 1.7% among 300,000;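 active = mean replicate activation of at least 50% with a set share of replicates each reaching 50%; inconclusive = only one of those two conditions met; inactive = mean below 50% and too few replicates reaching it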;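 also: 0% = median of the neutral control wells and 100% = twice that signal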
MITF TRPM1 HTS = increases MITF-driven TRPM1 promoter luciferase signal; SK-MEL-5 TRPM1-promoter luciferase, 24 h; % of positive control, neutral wells = 0; activation, % at 12.5 µM; hit rate 0.75% among 300,000; AID 588334;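 active = mean activation of at least 80% with every replicate also reaching 80%; inconclusive = mean reaches 80% but some replicate falls short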;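 also: 0% = neutral control wells and 100% = parthenolide positive control wells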
The depositor's hits bear a star; ? = inconclusive; / = no result shown.

SMILES	Wnt act	SR-BI HDL uptake	SR-BI DiI-HDL act	HSF1 activator	MITF TRPM1 HTS
COc1ccc(-c2cn3c(C)c(C(=O)Nc4ccncc4)sc3n2)cc1	6	83*	-83	-18	/
CC(=O)Oc1ccc(Cn2cnc3cc4ccccc4cc32)cc1	-4	4	-4	68*	/
Oc1c(C2=NCCNC(C(F)(F)F)=C2)ccc2ccccc12	-1	41	-41	81*	87*
Cc1ccc(-c2cn(S(=O)(=O)c3ccc(C)cc3)nc2N)cc1	/	-6	6	70*	-5
COCCNC(=O)C1(C)CCCN(C(=O)c2c(-c3ccccc3)noc2C)C1 (configuration not stated)	-2	/	/	/	/
CC(C)CC1C(=O)N(Cc2cn(CCC3OCCCO3)nn2)CCS(=O)(=O)N1Cc1ccc(-c2ccc(Cl)c(Cl)c2)cc1 (configuration not stated)	-2	/	/	/	/
Cc1ccc(-c2cc(-c3ccccc3)nc(Cl)n2)cc1	-7	29	-29	6	4
O=C(O)c1cc(N/N=C/c2ccc(-c3ccccc3)cc2)ccc1Cl	48*	/	/	-4	8
Fc1ccc(SCCc2ccccn2)cc1	4	7	-7	36	48
c1c2c(cc3sc(N4CCCCC4)nc13)OCO2	54*	-34	34	25	-4
Fc1cccc2sc(Nc3nc4ccccc4s3)nc12	36*	/	/	47	29
CCCCCCCCn1c(=O)c(C(=O)OCC)c(O)c2ccccc21	/	-11	11	1	5
COc1cc(NC(=O)c2ccc(Cl)cc2)c(OC)cc1Cl	/	74*	-74	4	1
CCOC(=O)C1=C(C)NC(=S)NC1c1ccc(OCC(=O)N2CCCCC2)cc1 (configuration not stated)	-2	73*	-73	-1	-2
COc1cc(Br)cc(/C=C/c2ccc3cccc(O)c3n2)c1O	8	91*	-91	85*	8
COc1ccc(CNC(=O)N(C)C[C@@H]2OCc3ccccc3-c3c(n(C)c4ccccc34)C(=O)N([C@@H](C)CO)C[C@@H]2C)cc1	-1	/	/	/	/
CCOc1ccc(N/C(C)=C\C(=O)c2ccc3c(c2)OCCO3)cc1	36*	4	-4	25	45
C/C(CC(=O)NCc1ccc(F)cc1)=N\NC(N)=S	0	87*	-87	-2	5
Cc1cccc(-c2cnc(C(O)c3ccc(-c4ccccc4)cc3)[nH]2)c1 (configuration not stated)	-4	/	/	/	/
CCOc1ccc(C(=O)N(CC)CC(=O)Nc2ccc3c(c2)OCCO3)cc1	-3	-24	24	/	/
CCOc1ccc(-n2c(=S)sc3c(=O)[nH]c(SCC(=O)NC4CCCCC4)nc32)cc1	-6	/	/	/	/
COCc1[nH]nc2c1C(c1cccc(C(F)(F)F)c1)N(c1ccc(OC)cc1)C2=O (configuration not stated)	-4	/	/	/	/
COc1cccc(NC(=O)COc2ccccc2C(N)=O)c1	/	-6	6	71*	45
CCC(=O)Nc1sc2c(c1C#N)CCC2	-1	-6	6	-2	-20
CNC(=O)C[C@@H]1CC[C@@H]2[C@H](COC[C@H](O)CN2S(=O)(=O)c2ccccc2Cl)O1	0	/	/	/	/
SMILES	Wnt act	SR-BI HDL uptake	SR-BI DiI-HDL act	HSF1 activator	MITF TRPM1 HTS
C(=C\c1ccccc1)/CSc1nc2ncccc2[nH]1	-1	-4	4	72*	55
Cc1ccc(S(=O)(=O)N2CC3C(=O)C[C@@H](c4ccccc4)N(S(=O)(=O)c4cccc(Cl)c4)C3CC2c2ccccc2)cc1 (some centres not stated)	-2	/	/	/	/
Cc1ccc(C(=O)Nc2nnc(C)s2)cc1	20	-30	30	4	56
Cc1ccc2c(c1)/C(=N/OS(=O)(=O)c1ccccc1)CCS2	-4	-13	13	-6	/
CCN(CC)C(=O)C1=C(C)N(Cc2ccc(OC)cc2)C(=O)C(CC(=O)NC2CCCC2)C1 (configuration not stated)	-1	/	/	/	/
CCC(C)C(=O)Nc1nc(C)c(-c2csc(Nc3ccc(Cl)cc3)n2)s1 (configuration not stated)	-14	78*	-78	-11	-28
Cc1ccc2c(c1)c1c(n2CC(O)Cn2nc(C)c(Br)c2C)C(=O)CCC1 (configuration not stated)	/	-23	23	-1	9
COc1ccc2oc(=N)c(C(=O)Nc3ccccc3Cl)cc2c1	25	72*	-72	37	/
O=C(CSc1ccccn1)c1ccc2c(c1)OCO2	47*	-2	2	40	/
C[C@@H]1CCCCO[C@@H](CN(C)S(=O)(=O)c2cn(C)cn2)[C@@H](C)CN([C@H](C)CO)C(=O)c2cc(N(C)C)ccc2O1	-1	/	/	/	/
COc1ccc2nc(N3CCN(C(=O)C4COc5ccccc5O4)CC3)sc2c1 (configuration not stated)	-3	13	-13	28	100*
O=C(CSc1nc2ccccc2[nH]1)N1CCN(c2ccc(F)cc2)CC1	/	19	-19	25	1
Cc1ccc(NC(=O)COC(=O)c2cccc(C)c2[N+](=O)[O-])cc1S(=O)(=O)N1CCCCC1	-4	14	-14	/	/
COn1c(-c2ccccc2)nc2ccc(Cl)cc21	/	5	-5	66*	/
Clc1ccccc1OCCn1nnc2ccccc21	19	2	-2	34	81*
Cc1nn(-c2ccccc2)c(C)c1/C=N/NC(=O)CSc1nnc(SCc2cccc3ccccc23)s1	/	73*	-73	47	15
CCOc1ccc(-c2noc(-c3csc([C@@H]4O[C@H](CO)[C@H](O)[C@H](O)[C@H]4O)n3)n2)cc1	6	/	/	/	/
CC(C)(C)c1ccc(/C=C/C(=O)Nc2cccnc2)cc1	31*	14	-14	39	108*
CCOc1cc(C(=O)Nc2cccc(C(C)=O)c2)ccc1OCC(=O)N1CCCCC1	1	74*	-74	21	4
COC(=O)c1ccc(C)c(NC(=O)c2ccc(Cn3cc([N+](=O)[O-])cn3)o2)c1	-1	22	-22	60*	-4
COc1cc(C#N)c(NC(=S)N2CCN(C(=O)c3ccco3)CC2)cc1OC	-1	/	/	/	/
Cc1ccccc1-c1cnc2c(c1)C(=O)N([C@@H](C)CO)C[C@@H](C)[C@H](CN(C)Cc1ccccc1F)O2	-2	/	/	/	/
O=C(NCc1ccccc1Cl)c1ccc(CSc2nc3ccncc3[nH]2)cc1	1	7	-7	-27	7
COc1ccc(C(O)c2nc(-c3ccccc3OC)cs2)cc1 (configuration not stated)	5	/	/	/	/
CC[C@H](NC(=O)[C@@H](Cc1ccccc1)NC(=O)[C@H]1O[C@@H](n2cnc3c(=O)[nH]c(N)nc32)[C@H](O)[C@@H]1O)c1ccccc1	0	/	/	/	/
SMILES	Wnt act	SR-BI HDL uptake	SR-BI DiI-HDL act	HSF1 activator	MITF TRPM1 HTS
O=C(Nc1nccs1)C(Br)C(Br)c1ccccc1 (configuration not stated)	37*	27	-27	44	54
CCOc1ccc(NC(=S)N(Cc2ccc(Cl)cc2)Cc2ccco2)cc1	-1	3	-3	176*	1
CC(C)NC(=O)COc1ccc(S(=O)(=O)N(C)Cc2ccccc2)cc1	44*	4	-4	17	-4
CCOc1cc(C(=O)N/N=C\c2cn(CC)nc2C)cc(OCC)c1OCC	-2	81*	-81	-17	-2
Cc1ccc(OCC(=O)Nc2ccc3c(c2)nc(CCN2CCCCC2)n3C)cc1	-5	-9	9	76*	4
COc1ccc(C)cc1NC(=O)c1ccc(OCc2c(C)noc2C)cc1	-2	71*	-71	/	2
